Experimental data reported in ChEMBL document CHEMBL4346654 (Eur J Med Chem, 2019).
In brackets after ≈: the same amount, converted by molar mass.

Tests used:
Assay type in all cases: functional
[1] = system: Haemophilus influenzae; assay: Antibacterial activity against azithromycin-susceptible Haemophilus influenzae ATCC 49247 assessed as reduction in microbial growth by CLSI based two-fold broth dilution method
[2] = system: Streptococcus pyogenes; assay: Selectivity ratio of MBC to MIC for MLS-resistant Streptococcus pyogenes 01-968 expressing inducible ermB gene
Procedure, shortened: (§1)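 MBC/MIC ratio. MIC was measured by CLSI standard two-fold broth dilution. MBC was measured by transferring samples at 1–8 fold MIC to culture medium and subculturing for 24 h without antibiotic. Isolates were identified by 16S rDNA sequencing.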

[3] = system: Moraxella catarrhalis; assay: Bactericidal activity against erythromycin-susceptible Moraxella catarrhalis 13L332 pretreated followed by subculture in absence of compound measured after 24 hrs
Procedure, shortened: (§2)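 Isolates were identified by 16S rDNA sequencing. MIC was determined by CLSI-recommended two-fold broth dilution. For MBC, samples from 1–8 fold MIC were transferred to culture medium and subcultured for 24 h without antibiotic.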

[4] = system: Staphylococcus aureus; assay: Selectivity ratio of MBC to MIC for MLS/methicillin-resistant Staphylococcus aureus PU 32 expressing inducible ermA gene; procedure, shortened: as §1
[5] = system: Streptococcus pneumoniae; assay: Bactericidal activity against penicillin-susceptible Streptococcus pneumoniae PU 09 expressing mef gene pretreated followed by subculture in absence of compound measured after 24 hrs; procedure, shortened: as §2
[6] = system: Streptococcus pyogenes; assay: Selectivity ratio of MBC to MIC for Streptococcus pyogenes 12-207 expressing mef gene; procedure, shortened: as §2
[7] = system: Streptococcus pneumoniae; assay: Bactericidal activity against erythromycin-susceptible Streptococcus pneumoniae ATCC49619 pretreated followed by subculture in absence of compound measured after 24 hrs; procedure, shortened: as §2
[8] = system: Staphylococcus aureus; assay: Antibacterial activity against MLS-resistant Staphylococcus aureus PU 20 expressing constitutive ermC gene assessed as reduction in microbial growth by CLSI based two-fold broth dilution method
[9] = system: Streptococcus pneumoniae; assay: Selectivity ratio of MBC to MIC for Streptococcus pneumoniae 07P390 expressing constitutive ermB gene; procedure, shortened: as §2
[10] = system: Streptococcus pneumoniae; assay: Antibacterial activity against penicillin-susceptible Streptococcus pneumoniae PU 09 expressing mef gene assessed as reduction in microbial growth by CLSI based two-fold broth dilution method
[11] = system: Staphylococcus aureus; assay: Bactericidal activity against MLS/methicillin-resistant Staphylococcus aureus PU 32 expressing inducible ermA gene pretreated followed by subculture in absence of compound measured after 24 hrs
Procedure, shortened: (§3)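 MBC assay. Following MIC determination by CLSI standard two-fold broth dilution, samples at 1–8 fold MIC were transferred to fresh culture medium. They were subcultured for 24 h without antibiotic. Isolates were identified by 16S rDNA sequencing. S. aureus ATCC 29213 was used as a control strain.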

[12] = system: Streptococcus pneumoniae; assay: Antibacterial activity against Streptococcus pneumoniae 07P390 expressing constitutive ermB gene assessed as reduction in microbial growth by CLSI based two-fold broth dilution method
[13] = system: Streptococcus pneumoniae; assay: Bactericidal activity against Streptococcus pneumoniae 07P390 expressing constitutive ermB gene pretreated followed by subculture in absence of compound measured after 24 hrs; procedure, shortened: as §2
[14] = system: Streptococcus pyogenes; assay: Bactericidal activity against MLS-resistant Streptococcus pyogenes 01-968 expressing inducible ermB gene pretreated followed by subculture in absence of compound measured after 24 hrs; procedure, shortened: as §3
[15] = system: Streptococcus pyogenes; assay: Bactericidal activity against MLS-resistant Streptococcus pyogenes 12-206 expressing constitutive ermA gene pretreated followed by subculture in absence of compound measured after 24 hrs; procedure, shortened: as §3
[16] = system: Haemophilus influenzae; assay: Bactericidal activity against azithromycin-susceptible Haemophilus influenzae ATCC 49247 pretreated followed by subculture in absence of compound measured after 24 hrs; procedure, shortened: as §2
[17] = system: Streptococcus pyogenes; assay: Antibacterial activity against MLS-resistant Streptococcus pyogenes 12-206 expressing constitutive ermA gene assessed as reduction in microbial growth by CLSI based two-fold broth dilution method
[18] = system: Streptococcus pyogenes; assay: Selectivity ratio of MBC to MIC for MLS-resistant Streptococcus pyogenes 12-206 expressing constitutive ermA gene; procedure, shortened: as §1
[19] = system: Streptococcus pyogenes; assay: Bactericidal activity against Streptococcus pyogenes 12-207 expressing mef gene pretreated followed by subculture in absence of compound measured after 24 hrs; procedure, shortened: as §2
[20] = system: Streptococcus pyogenes; assay: Antibacterial activity against MLS-resistant Streptococcus pyogenes 01-968 expressing inducible ermB gene assessed as reduction in microbial growth by CLSI based two-fold broth dilution method
[21] = system: Staphylococcus aureus; assay: Antibacterial activity against MLS-resistant Staphylococcus aureus PU 32 expressing inducible ermA gene assessed as reduction in microbial growth by CLSI based two-fold broth dilution method
[22] = system: Streptococcus pneumoniae; assay: Antibacterial activity against erythromycin-susceptible Streptococcus pneumoniae ATCC49619 assessed as reduction in microbial growth by CLSI based two-fold broth dilution method
[23] = system: Streptococcus pyogenes; assay: Antibacterial activity against Streptococcus pyogenes 12-207 expressing mef gene assessed as reduction in microbial growth by CLSI based two-fold broth dilution method
[24] = system: Moraxella catarrhalis; assay: Selectivity ratio of MBC to MIC for erythromycin-susceptible Moraxella catarrhalis 13L332; procedure, shortened: as §2
[25] = system: Streptococcus pneumoniae; assay: Selectivity ratio of MBC to MIC for penicillin-susceptible Streptococcus pneumoniae PU 09 expressing mef gene; procedure, shortened: as §2
[26] = system: Moraxella catarrhalis; assay: Antibacterial activity against erythromycin-susceptible Moraxella catarrhalis 13L332 assessed as reduction in microbial growth by CLSI based two-fold broth dilution method
[27] = system: Staphylococcus aureus; assay: Bactericidal activity against MLS-resistant Staphylococcus aureus PU 20 expressing constitutive ermC gene pretreated followed by subculture in absence of compound measured after 24 hrs; procedure, shortened: as §3
[28] = system: Haemophilus influenzae; assay: Selectivity ratio of MBC to MIC for azithromycin-susceptible Haemophilus influenzae ATCC 49247; procedure, shortened: as §2
[29] = system: Streptococcus pneumoniae; assay: Selectivity ratio of MBC to MIC for erythromycin-susceptible Streptococcus pneumoniae ATCC49619; procedure, shortened: as §2

| Structure (SMILES) | MIC [1] [µg/mL] | Selectivity ratio [2] | Selectivity ratio [4] | MBC [5] [µg/mL] | MBC [7] [µg/mL] | MIC [8] [µg/mL] | Selectivity ratio [9] | MIC [10] [µg/mL] | MBC [11] [µg/mL] | MIC [12] [µg/mL] | MBC [13] [µg/mL] | MBC [14] [µg/mL] | MBC [16] [µg/mL] | MBC [19] [µg/mL] | MIC [20] [µg/mL] | MIC [21] [µg/mL] | MIC [22] [µg/mL] | Selectivity ratio [25] | MBC [27] [µg/mL] | Selectivity ratio [28] | also measured |
| --- | --- | --- | --- | --- | --- | --- | --- | --- | --- | --- | --- | --- | --- | --- | --- | --- | --- | --- | --- | --- | --- |
| CC[C@H]1OC(=O)[C@@](C)(F)C(=O)[C@H](C)[C@@H](O[C@@H]2O[C@H](C)C[C@H](N(C)C)[C@H]2O)[C@](C)(OC/C=C/c2ccc3c(c2)c(=O)c(C(=O)NC)cn3CC)C[C@@H](C)/C(=N\OC)[C@H](C)[C@H]2OC(=O)O[C@@]21C | 256 | >=4 | >8 | 1 (≈ 1.09 µM) | ≤ 0.008 | > 256 | >8 | 0.5 | > 2 | 0.031 | > 0.25 | 0.008 (≈ 0.00874 µM) | > 256 | 0.25 (≈ 0.273 µM) | ≤ 0.002 | 0.25 | ≤ 0.008 | 2 |  |  | MBC [3]: 4 µg/mL (≈ 4.37 µM); Selectivity ratio [6]: 4; MBC [15]: > 0.016 µg/mL; MIC [17]: ≤ 0.002 µg/mL; Selectivity ratio [18]: >8; MIC [23]: 0.062 µg/mL; Selectivity ratio [24]: 8; MIC [26]: 0.5 µg/mL |
| CC[C@H]1OC(=O)[C@@](C)(F)C(=O)[C@H](C)[C@@H](O[C@@H]2O[C@H](C)C[C@H](N(C)C)[C@H]2O)[C@](C)(OC/C=C/c2ccc3[nH]ccc(=O)c3c2)C[C@@H](C)/C(=N\OC)[C@H](C)[C@H]2OC(=O)O[C@@]21C | 8 | 8 | 8 | 4 (≈ 4.82 µM) | 0.062 (≈ 0.0747 µM) | 256 | 4 | 2 | 8 (≈ 9.64 µM) | 0.25 | 1 (≈ 1.2 µM) | 1 (≈ 1.2 µM) | 16 (≈ 19.3 µM) |  | 0.125 | 1 | 0.062 | 2 | > 256 | 2 | Selectivity ratio [29]: 1 |
| CC[C@H]1OC(=O)[C@@](C)(F)C(=O)[C@H](C)[C@@H](O[C@@H]2O[C@H](C)C[C@H](N(C)C)[C@H]2O)[C@](C)(OC)C[C@@H](C)/C(=N\OCC#Cc2ccc3[nH]ccc(=O)c3c2)[C@H](C)[C@H]2OC(=O)O[C@@]21C | 16 | >8 | 8 | 4 (≈ 4.83 µM) | 0.125 (≈ 0.151 µM) | 256 | 2 | 4 | 8 (≈ 9.66 µM) | 16 | 32 (≈ 38.6 µM) | > 0.062 | 16 (≈ 19.3 µM) |  | ≤ 0.008 | 1 | 0.062 | 1 | > 256 | 1 | Selectivity ratio [29]: 2 |
| CC[C@H]1OC(=O)[C@H](C)[C@@H](O[C@H]2C[C@@](C)(OC)[C@@H](O)[C@H](C)O2)[C@H](C)[C@@H](O[C@@H]2O[C@H](C)C[C@H](N(C)C)[C@H]2O)[C@](C)(O)C[C@@H](C)CN(C)[C@H](C)[C@@H](O)[C@]1(C)O [AZITHROMYCIN] | 2 | >8 | 1 | 16 (≈ 21.4 µM) | 0.25 (≈ 0.334 µM) | > 256 |  | 8 | 32 (≈ 42.7 µM) | 256 | > 256 | > 64 | 8 (≈ 10.7 µM) | 16 (≈ 21.4 µM) | 8 | 32 | 0.062 | 2 |  | 4 | MBC [3]: 0.25 µg/mL (≈ 0.334 µM); Selectivity ratio [6]: 1; MIC [17]: > 256 µg/mL; MIC [23]: 16 µg/mL; Selectivity ratio [29]: 4; Selectivity ratio [24]: 8; MIC [26]: 0.031 µg/mL |
| O=C(O)c1cn(C2CC2)c2cc(N3CCNCC3)c(F)cc2c1=O [CIPROFLOXACIN] |  |  |  | 4 (≈ 12.1 µM) | 2 (≈ 6.04 µM) |  |  |  | > 256 |  | 4 (≈ 12.1 µM) | 0.5 to 2 (≈ 1.51 to 6.04 µM) | 0.004 to 0.008 (≈ 0.0121 to 0.0241 µM) | 2 (≈ 6.04 µM) |  |  |  |  | > 256 |  | MBC [15]: > 1 µg/mL |
